Measurements as given in ChEMBL document CHEMBL1275458, “First molecular characterization of group B streptococci with reduced penicillin susceptibility” (2008).
Converted amounts (≈) assume the structure as drawn.

Columns and labels:
Streptococcus agalactiae [1] = assay: Antimicrobial activity against penicillin-resistant Streptococcus agalactiae B514 by agar dilution method; format: functional
Procedure, shortened: (§1)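 Agar dilution MICs run per the CLSI recommendation. S. pneumoniae ATCC 49619 was included as the quality control strain. β-lactams tested were penicillin G, penicillin V, ampicillin, oxacillin, cefazolin, cefepime, cefotaxime, ceftizoxime and meropenem. Test strains were S. agalactiae clinical sputum isolates and ATCC strains BAA-611 and 12403.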

Streptococcus agalactiae [2] = assay: Antimicrobial activity against penicillin-resistant Streptococcus agalactiae B40 by agar dilution method; format: functional; procedure, shortened: as §1
Streptococcus agalactiae [3] = assay: Antimicrobial activity against penicillin-resistant Streptococcus agalactiae B513 by agar dilution method; format: functional; procedure, shortened: as §1
Streptococcus agalactiae [4] = assay: Antimicrobial activity against penicillin-resistant Streptococcus agalactiae ATCC BAA-611 harboring PBP-2X V405A mutant gene by agar dilution method; format: functional; procedure, shortened: as §1
Streptococcus agalactiae [5] = assay: Antimicrobial activity against penicillin-susceptible Streptococcus agalactiae ATCC 12403 by agar dilution method
Streptococcus agalactiae [6] = assay: Antimicrobial activity against penicillin-susceptible Streptococcus agalactiae ATCC BAA-611 by agar dilution method
Streptococcus agalactiae [7] = assay: Antimicrobial activity against penicillin-resistant Streptococcus agalactiae B7 by agar dilution method; format: functional; procedure, shortened: as §1
Streptococcus agalactiae [8] = assay: Antimicrobial activity against penicillin-resistant Streptococcus agalactiae B503 by agar dilution method; format: functional; procedure, shortened: as §1
Streptococcus agalactiae [9] = assay: Antimicrobial activity against penicillin-resistant Streptococcus agalactiae B502 by agar dilution method; format: functional; procedure, shortened: as §1
Streptococcus agalactiae [10] = assay: Antimicrobial activity against penicillin-resistant Streptococcus agalactiae B68 by agar dilution method; format: functional; procedure, shortened: as §1
Streptococcus agalactiae [11] = assay: Antimicrobial activity against penicillin-resistant Streptococcus agalactiae B516 by agar dilution method; format: functional; procedure, shortened: as §1
Streptococcus agalactiae [12] = assay: Antimicrobial activity against penicillin-resistant Streptococcus agalactiae B10 by agar dilution method; format: functional; procedure, shortened: as §1
Streptococcus agalactiae [13] = assay: Antimicrobial activity against penicillin-resistant Streptococcus agalactiae B6 by agar dilution method; format: functional; procedure, shortened: as §1
Streptococcus pneumoniae = assay: Antimicrobial activity against Streptococcus pneumoniae ATCC 49619 by agar dilution method; format: functional
Procedure, shortened: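 MIC by agar dilution per CLSI recommendations. The strain is a penicillin-susceptible S. pneumoniae quality-control strain, run alongside the clinical GBS isolates. β-lactams tested were penicillin G, penicillin V, ampicillin, oxacillin, cefazolin, cefepime, cefotaxime, ceftizoxime and meropenem.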

Streptococcus agalactiae [14] = assay: Antimicrobial activity against penicillin-resistant Streptococcus agalactiae B60 by agar dilution method; format: functional; procedure, shortened: as §1
Streptococcus agalactiae [15] = assay: Antimicrobial activity against penicillin-resistant Streptococcus agalactiae ATCC BAA-611 harboring PBP-2X Q557E mutant gene by agar dilution method; format: functional; procedure, shortened: as §1
Streptococcus agalactiae [16] = assay: Antimicrobial activity against penicillin-resistant Streptococcus agalactiae B8 by agar dilution method; format: functional; procedure, shortened: as §1
Streptococcus agalactiae [17] = assay: Antimicrobial activity against penicillin-resistant Streptococcus agalactiae B1 by agar dilution method; format: functional; procedure, shortened: as §1
Streptococcus agalactiae [18] = assay: Antimicrobial activity against penicillin-resistant Streptococcus agalactiae B12 by agar dilution method; format: functional; procedure, shortened: as §1

SMILES | MIC (Streptococcus agalactiae [1]) | MIC (Streptococcus agalactiae [2]) | MIC (Streptococcus agalactiae [3]) | MIC (Streptococcus agalactiae [4]) | MIC (Streptococcus agalactiae [5]) | MIC (Streptococcus agalactiae [6]) | MIC (Streptococcus agalactiae [7]) | MIC (Streptococcus agalactiae [8]) | MIC (Streptococcus agalactiae [9]) | MIC (Streptococcus agalactiae [10]) | MIC (Streptococcus agalactiae [11]) | MIC (Streptococcus agalactiae [12]) | MIC (Streptococcus agalactiae [13]) | MIC (Streptococcus pneumoniae) | MIC (Streptococcus agalactiae [14]) | MIC (Streptococcus agalactiae [15]) | MIC (Streptococcus agalactiae [16]) | MIC (Streptococcus agalactiae [17]) | MIC (Streptococcus agalactiae [18])
CC1(C)S[C@@H]2[C@H](NC(=O)Cc3ccccc3)C(=O)N2[C@H]1C(=O)O [PENICILLIN G] | 0.25 µg/mL (≈ 0.748 µM) | 0.5 µg/mL (≈ 1.5 µM) | 1 µg/mL (≈ 2.99 µM) | 0.25 µg/mL (≈ 0.748 µM) | 0.06 µg/mL (≈ 0.179 µM) | 0.06 µg/mL (≈ 0.179 µM) | 0.25 µg/mL (≈ 0.748 µM) | 0.25 µg/mL (≈ 0.748 µM) | 0.5 µg/mL (≈ 1.5 µM) | 0.5 µg/mL (≈ 1.5 µM) | 0.25 µg/mL (≈ 0.748 µM) | 0.5 µg/mL (≈ 1.5 µM) | 0.25 µg/mL (≈ 0.748 µM) | 0.25 µg/mL (≈ 0.748 µM) | 0.25 µg/mL (≈ 0.748 µM) | 0.5 µg/mL (≈ 1.5 µM) | 0.25 µg/mL (≈ 0.748 µM) | 0.5 µg/mL (≈ 1.5 µM) | 0.25 µg/mL (≈ 0.748 µM)
CC1(C)S[C@@H]2[C@H](NC(=O)[C@H](N)c3ccccc3)C(=O)N2[C@H]1C(=O)O [AMPICILLIN] | 0.5 µg/mL (≈ 1.43 µM) | 0.12 µg/mL (≈ 0.343 µM) | 0.5 µg/mL (≈ 1.43 µM) | 0.25 µg/mL (≈ 0.715 µM) | 0.12 µg/mL (≈ 0.343 µM) | 0.12 µg/mL (≈ 0.343 µM) | 0.12 µg/mL (≈ 0.343 µM) | 0.5 µg/mL (≈ 1.43 µM) | 0.5 µg/mL (≈ 1.43 µM) | 0.5 µg/mL (≈ 1.43 µM) | 0.25 µg/mL (≈ 0.715 µM) | 0.12 µg/mL (≈ 0.343 µM) | 0.12 µg/mL (≈ 0.343 µM) | 0.12 µg/mL (≈ 0.343 µM) | 0.25 µg/mL (≈ 0.715 µM) | 0.12 µg/mL (≈ 0.343 µM) | 0.5 µg/mL (≈ 1.43 µM) | 0.12 µg/mL (≈ 0.343 µM) | 0.25 µg/mL (≈ 0.715 µM)
CO/N=C(\C(=O)N[C@@H]1C(=O)N2C(C(=O)O)=CCS[C@H]12)c1csc(N)n1 [CEFTIZOXIME] | 32 µg/mL (≈ 83.5 µM) | 32 µg/mL (≈ 83.5 µM) | 64 µg/mL (≈ 167 µM) | 16 µg/mL (≈ 41.7 µM) | 0.12 µg/mL (≈ 0.313 µM) | 0.12 µg/mL (≈ 0.313 µM) | 4 µg/mL (≈ 10.4 µM) | 16 µg/mL (≈ 41.7 µM) | 16 µg/mL (≈ 41.7 µM) | 4 µg/mL (≈ 10.4 µM) | 16 µg/mL (≈ 41.7 µM) | 16 µg/mL (≈ 41.7 µM) | 32 µg/mL (≈ 83.5 µM) | 0.12 µg/mL (≈ 0.313 µM) | 32 µg/mL (≈ 83.5 µM) | 32 µg/mL (≈ 83.5 µM) | 64 µg/mL (≈ 167 µM) | 128 µg/mL (≈ 334 µM) | 32 µg/mL (≈ 83.5 µM)
CC1(C)S[C@@H]2[C@H](NC(=O)COc3ccccc3)C(=O)N2[C@H]1C(=O)O [PENICILLIN V] | 0.25 µg/mL (≈ 0.713 µM) | 0.5 µg/mL (≈ 1.43 µM) | 1 µg/mL (≈ 2.85 µM) | 0.12 µg/mL (≈ 0.342 µM) | 0.03 µg/mL (≈ 0.0856 µM) | 0.03 µg/mL (≈ 0.0856 µM) | 0.12 µg/mL (≈ 0.342 µM) | 0.12 µg/mL (≈ 0.342 µM) | 0.25 µg/mL (≈ 0.713 µM) | 0.25 µg/mL (≈ 0.713 µM) | 0.25 µg/mL (≈ 0.713 µM) | 0.25 µg/mL (≈ 0.713 µM) | 0.5 µg/mL (≈ 1.43 µM) | 0.5 µg/mL (≈ 1.43 µM) | 0.25 µg/mL (≈ 0.713 µM) | 0.5 µg/mL (≈ 1.43 µM) | 0.25 µg/mL (≈ 0.713 µM) | 0.25 µg/mL (≈ 0.713 µM) | 0.5 µg/mL (≈ 1.43 µM)
C[C@@H](O)[C@H]1C(=O)N2C(C(=O)O)=C(S[C@@H]3CN[C@H](C(=O)N(C)C)C3)[C@H](C)[C@H]12 [MEROPENEM] | 0.25 µg/mL (≈ 0.652 µM) | 0.06 µg/mL (≈ 0.156 µM) | 0.25 µg/mL (≈ 0.652 µM) | 0.12 µg/mL (≈ 0.313 µM) | 0.03 µg/mL (≈ 0.0782 µM) | 0.03 µg/mL (≈ 0.0782 µM) | 0.25 µg/mL (≈ 0.652 µM) | 0.12 µg/mL (≈ 0.313 µM) | 0.25 µg/mL (≈ 0.652 µM) | 0.12 µg/mL (≈ 0.313 µM) | 0.12 µg/mL (≈ 0.313 µM) | 0.06 µg/mL (≈ 0.156 µM) | 0.06 µg/mL (≈ 0.156 µM) | 0.06 µg/mL (≈ 0.156 µM) | 0.12 µg/mL (≈ 0.313 µM) | 0.12 µg/mL (≈ 0.313 µM) | 0.12 µg/mL (≈ 0.313 µM) | 0.06 µg/mL (≈ 0.156 µM) | 0.25 µg/mL (≈ 0.652 µM)
Cc1onc(-c2ccccc2)c1C(=O)N[C@@H]1C(=O)N2[C@@H]1SC(C)(C)[C@@H]2C(=O)O [OXACILLIN] | 4 µg/mL (≈ 9.96 µM) | 8 µg/mL (≈ 19.9 µM) | 8 µg/mL (≈ 19.9 µM) | 2 µg/mL (≈ 4.98 µM) | 0.25 µg/mL (≈ 0.623 µM) | 0.25 µg/mL (≈ 0.623 µM) | 2 µg/mL (≈ 4.98 µM) | 2 µg/mL (≈ 4.98 µM) | 4 µg/mL (≈ 9.96 µM) | 4 µg/mL (≈ 9.96 µM) | 4 µg/mL (≈ 9.96 µM) | 4 µg/mL (≈ 9.96 µM) | 4 µg/mL (≈ 9.96 µM) | 1 µg/mL (≈ 2.49 µM) | 4 µg/mL (≈ 9.96 µM) | 4 µg/mL (≈ 9.96 µM) | 4 µg/mL (≈ 9.96 µM) | 4 µg/mL (≈ 9.96 µM) | 4 µg/mL (≈ 9.96 µM)
CO/N=C(\C(=O)N[C@@H]1C(=O)N2C(C(=O)[O-])=C(C[N+]3(C)CCCC3)CS[C@H]12)c1csc(N)n1 [CEFEPIME] | 0.5 µg/mL (≈ 1.04 µM) | 0.25 µg/mL (≈ 0.52 µM) | 1 µg/mL (≈ 2.08 µM) | 0.5 µg/mL (≈ 1.04 µM) | 0.06 µg/mL (≈ 0.125 µM) | 0.06 µg/mL (≈ 0.125 µM) | 0.25 µg/mL (≈ 0.52 µM) | 0.25 µg/mL (≈ 0.52 µM) | 0.5 µg/mL (≈ 1.04 µM) | 0.5 µg/mL (≈ 1.04 µM) | 0.5 µg/mL (≈ 1.04 µM) | 0.25 µg/mL (≈ 0.52 µM) | 0.25 µg/mL (≈ 0.52 µM) | 0.03 µg/mL (≈ 0.0624 µM) | 0.25 µg/mL (≈ 0.52 µM) | 0.5 µg/mL (≈ 1.04 µM) | 0.5 µg/mL (≈ 1.04 µM) | 0.5 µg/mL (≈ 1.04 µM) | 0.5 µg/mL (≈ 1.04 µM)
CO/N=C(\C(=O)N[C@@H]1C(=O)N2C(C(=O)O)=C(COC(C)=O)CS[C@H]12)c1csc(N)n1 [CEFOTAXIME] | 0.25 µg/mL (≈ 0.549 µM) | 0.5 µg/mL (≈ 1.1 µM) | 1 µg/mL (≈ 2.2 µM) | 0.12 µg/mL (≈ 0.263 µM) | 0.06 µg/mL (≈ 0.132 µM) | 0.06 µg/mL (≈ 0.132 µM) | 0.12 µg/mL (≈ 0.263 µM) | 0.25 µg/mL (≈ 0.549 µM) | 0.25 µg/mL (≈ 0.549 µM) | 0.25 µg/mL (≈ 0.549 µM) | 0.25 µg/mL (≈ 0.549 µM) | 0.5 µg/mL (≈ 1.1 µM) | 1 µg/mL (≈ 2.2 µM) | 0.03 µg/mL (≈ 0.0659 µM) | 0.25 µg/mL (≈ 0.549 µM) | 0.5 µg/mL (≈ 1.1 µM) | 0.25 µg/mL (≈ 0.549 µM) | 2 µg/mL (≈ 4.39 µM) | 0.5 µg/mL (≈ 1.1 µM)
Cc1nnc(SCC2=C(C(=O)O)N3C(=O)[C@@H](NC(=O)Cn4cnnn4)[C@H]3SC2)s1 [CEFAZOLIN] | 1 µg/mL (≈ 2.2 µM) | 1 µg/mL (≈ 2.2 µM) | 1 µg/mL (≈ 2.2 µM) | 0.5 µg/mL (≈ 1.1 µM) | 0.12 µg/mL (≈ 0.264 µM) | 0.12 µg/mL (≈ 0.264 µM) | 0.5 µg/mL (≈ 1.1 µM) | 0.5 µg/mL (≈ 1.1 µM) | 0.5 µg/mL (≈ 1.1 µM) | 0.5 µg/mL (≈ 1.1 µM) | 0.5 µg/mL (≈ 1.1 µM) | 1 µg/mL (≈ 2.2 µM) | 1 µg/mL (≈ 2.2 µM) | 1 µg/mL (≈ 2.2 µM) | 1 µg/mL (≈ 2.2 µM) | 2 µg/mL (≈ 4.4 µM) | 1 µg/mL (≈ 2.2 µM) | 2 µg/mL (≈ 4.4 µM) | 1 µg/mL (≈ 2.2 µM)
